In ChEMBL document CHEMBL1135728, “Bis(1H-2-indolyl)methanones as a novel class of inhibitors of the platelet-derived growth factor receptor kinase” (J Med Chem, 2002):

Experiments:
[1] = molecular target: Platelet-derived growth factor receptor (Homo sapiens, UniProt P09619+P16234); experiment: Antitumor activity measured by the inhibition of platelet-derived growth factor receptor autophosphorylation in intact Swiss 3T3 cells; assay type: cell-based
In short: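 Quiescent Swiss 3T3 fibroblasts moved to serum-free DMEM and exposed to compound in DMSO (final 1%) for 2 h. They were then stimulated with 100 ng/mL human recombinant PDGF-BB for 10 min at room temperature and lysed. Autophosphorylation was read by immunoblotting. Four to eight concentrations were tested across 2 orders of magnitude, and IC50 came from curve fitting over three independent experiments.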

[2] = molecular target: T1, Platelet-derived growth factor receptor beta (Homo sapiens, UniProt P09619); experiment: Inhibition of Platelet-derived growth factor receptor beta autophosphorylation in PAE cells; assay type: cell-based, Sus scrofa
T1 sequence (P09619 whole entry): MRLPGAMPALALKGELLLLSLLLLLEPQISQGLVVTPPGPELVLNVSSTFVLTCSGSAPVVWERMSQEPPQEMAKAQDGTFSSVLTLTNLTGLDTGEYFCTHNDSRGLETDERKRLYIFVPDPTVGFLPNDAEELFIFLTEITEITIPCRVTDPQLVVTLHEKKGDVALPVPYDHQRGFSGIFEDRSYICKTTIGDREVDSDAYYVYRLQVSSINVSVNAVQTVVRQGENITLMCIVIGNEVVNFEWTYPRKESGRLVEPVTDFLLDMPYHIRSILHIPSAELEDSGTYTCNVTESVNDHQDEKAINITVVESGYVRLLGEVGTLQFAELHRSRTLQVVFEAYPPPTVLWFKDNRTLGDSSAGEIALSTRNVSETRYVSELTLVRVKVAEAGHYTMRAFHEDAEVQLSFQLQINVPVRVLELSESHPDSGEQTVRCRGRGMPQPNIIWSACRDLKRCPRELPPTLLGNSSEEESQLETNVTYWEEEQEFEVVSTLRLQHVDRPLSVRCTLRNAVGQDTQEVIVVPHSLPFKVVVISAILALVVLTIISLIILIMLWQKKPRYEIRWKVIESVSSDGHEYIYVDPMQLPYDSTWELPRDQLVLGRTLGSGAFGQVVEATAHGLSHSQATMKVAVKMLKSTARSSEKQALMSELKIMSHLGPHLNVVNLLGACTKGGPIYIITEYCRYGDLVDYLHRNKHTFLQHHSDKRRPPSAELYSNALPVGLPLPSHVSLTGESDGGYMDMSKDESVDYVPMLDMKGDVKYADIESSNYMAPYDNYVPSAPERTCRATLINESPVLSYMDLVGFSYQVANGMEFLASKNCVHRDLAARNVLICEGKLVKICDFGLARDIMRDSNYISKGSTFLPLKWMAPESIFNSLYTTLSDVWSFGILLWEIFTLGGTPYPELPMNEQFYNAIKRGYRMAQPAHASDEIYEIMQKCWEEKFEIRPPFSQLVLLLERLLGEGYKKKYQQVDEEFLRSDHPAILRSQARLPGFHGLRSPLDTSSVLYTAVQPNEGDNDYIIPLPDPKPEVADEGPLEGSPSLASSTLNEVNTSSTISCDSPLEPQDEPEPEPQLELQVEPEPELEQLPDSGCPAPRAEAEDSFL
In short: (§1)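 Porcine aortic endothelial cells expressing human PDGF α- or β-receptor were used. Receptor autophosphorylation in the intact cells was read by immunoblotting.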

[3] = molecular target: T1, Platelet-derived growth factor receptor beta; experiment: Inhibition of purified Platelet-derived growth factor receptor beta kinase activity
In short: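 PDGFβ-receptor kinase was purified from membranes of a receptor-overexpressing cell line. Inhibition was tested in an in vitro autophosphorylation assay at 10 µM ATP.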

[4] = molecular target: Fibroblast growth factor receptor 1 (Homo sapiens, UniProt P11362); experiment: Inhibition of Fibroblast growth factor receptor 1 autophosphorylation in PAE cells; assay type: cell-based, Sus scrofa
Chain of Fibroblast growth factor receptor 1 (P11362 whole entry): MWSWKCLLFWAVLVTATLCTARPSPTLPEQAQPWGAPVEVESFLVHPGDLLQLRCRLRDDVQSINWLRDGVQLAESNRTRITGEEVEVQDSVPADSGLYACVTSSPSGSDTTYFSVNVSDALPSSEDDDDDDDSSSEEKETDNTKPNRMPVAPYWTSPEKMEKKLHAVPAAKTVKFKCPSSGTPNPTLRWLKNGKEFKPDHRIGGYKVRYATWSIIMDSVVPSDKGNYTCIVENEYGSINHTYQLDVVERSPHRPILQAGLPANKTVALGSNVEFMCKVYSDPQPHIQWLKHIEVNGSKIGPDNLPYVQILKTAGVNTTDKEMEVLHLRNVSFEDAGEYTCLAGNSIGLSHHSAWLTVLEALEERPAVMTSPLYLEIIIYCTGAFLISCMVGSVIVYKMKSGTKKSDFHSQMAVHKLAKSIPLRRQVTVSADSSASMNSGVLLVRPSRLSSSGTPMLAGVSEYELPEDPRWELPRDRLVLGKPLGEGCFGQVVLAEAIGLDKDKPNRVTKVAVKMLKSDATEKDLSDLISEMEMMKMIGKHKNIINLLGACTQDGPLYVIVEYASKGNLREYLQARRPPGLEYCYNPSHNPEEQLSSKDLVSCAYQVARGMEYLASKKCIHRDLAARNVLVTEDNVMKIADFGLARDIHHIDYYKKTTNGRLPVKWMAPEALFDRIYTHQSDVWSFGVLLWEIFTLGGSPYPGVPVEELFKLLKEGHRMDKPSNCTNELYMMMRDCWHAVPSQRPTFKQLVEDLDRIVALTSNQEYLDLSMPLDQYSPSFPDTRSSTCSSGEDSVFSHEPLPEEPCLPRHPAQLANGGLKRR

[5] = molecular target: Proto-oncogene tyrosine-protein kinase Src (Homo sapiens, UniProt P12931); experiment: Inhibition of Src protein tyrosine kinase
Chain of Proto-oncogene tyrosine-protein kinase Src (P12931 2-536 limits assumed): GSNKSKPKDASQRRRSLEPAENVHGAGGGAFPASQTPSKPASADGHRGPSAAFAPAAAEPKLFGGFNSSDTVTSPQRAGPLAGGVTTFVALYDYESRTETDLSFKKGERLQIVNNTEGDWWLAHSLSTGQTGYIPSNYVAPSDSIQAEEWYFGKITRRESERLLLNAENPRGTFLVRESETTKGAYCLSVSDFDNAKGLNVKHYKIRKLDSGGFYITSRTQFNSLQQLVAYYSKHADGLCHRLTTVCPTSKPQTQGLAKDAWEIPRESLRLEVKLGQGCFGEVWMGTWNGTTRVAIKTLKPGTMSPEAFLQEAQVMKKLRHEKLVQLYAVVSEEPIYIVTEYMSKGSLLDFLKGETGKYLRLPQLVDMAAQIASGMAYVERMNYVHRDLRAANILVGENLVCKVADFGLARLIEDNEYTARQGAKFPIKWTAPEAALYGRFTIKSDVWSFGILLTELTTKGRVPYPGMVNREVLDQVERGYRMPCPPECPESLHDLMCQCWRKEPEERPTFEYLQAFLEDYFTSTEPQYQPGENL
In short: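 Src-dependent tyrosine phosphorylation was measured in intact src-transformed NIH3T3 fibroblasts, with immunoblot read-out.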

[6] = molecular target: T2, Protein kinase C epsilon type (Homo sapiens, UniProt Q02156); experiment: Inhibition of His-tagged Protein kinase C epsilon over-expressed in COS7 cells; assay type: cell-based, COS-7
T2 sequence (Q02156 whole entry): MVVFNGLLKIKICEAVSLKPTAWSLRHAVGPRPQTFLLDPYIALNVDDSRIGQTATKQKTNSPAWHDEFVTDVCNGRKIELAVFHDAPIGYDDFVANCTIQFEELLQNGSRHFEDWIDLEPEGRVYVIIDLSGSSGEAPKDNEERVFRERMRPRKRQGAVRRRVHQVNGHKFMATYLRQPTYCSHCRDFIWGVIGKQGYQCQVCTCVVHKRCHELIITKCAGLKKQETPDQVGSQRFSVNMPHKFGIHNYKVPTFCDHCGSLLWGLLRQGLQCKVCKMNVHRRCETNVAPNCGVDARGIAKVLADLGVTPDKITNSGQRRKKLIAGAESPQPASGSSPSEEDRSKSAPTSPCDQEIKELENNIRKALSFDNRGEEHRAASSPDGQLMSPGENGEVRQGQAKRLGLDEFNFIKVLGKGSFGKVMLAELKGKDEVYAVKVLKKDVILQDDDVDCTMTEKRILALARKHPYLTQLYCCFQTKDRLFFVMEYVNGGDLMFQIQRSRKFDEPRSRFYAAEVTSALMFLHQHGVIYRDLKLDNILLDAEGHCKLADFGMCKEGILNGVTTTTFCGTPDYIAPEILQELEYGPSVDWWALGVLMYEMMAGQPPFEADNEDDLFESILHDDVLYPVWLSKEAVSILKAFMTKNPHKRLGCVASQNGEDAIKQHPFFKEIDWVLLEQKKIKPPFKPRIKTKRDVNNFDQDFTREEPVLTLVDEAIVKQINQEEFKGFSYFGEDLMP
In short: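 RGS-His6-tagged PKC was transiently expressed in COS-7 cells, purified on Ni-NTA agarose and eluted with 500 mM imidazole. Reactions ran 10 min at 30 °C; phosphocellulose binding and scintillation counting gave the read-out.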

[7] = molecular target: T1, Platelet-derived growth factor receptor beta; experiment: Inhibition of Platelet-derived growth factor receptor beta kinase activity in Sf9-expressed GST-fusion protein
In short: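 A constitutively active GST fusion of the PDGFβ-receptor cytoplasmic domain was expressed in Sf9 cells. The isolated fusion protein was tested in an in vitro autophosphorylation assay at 10 µM ATP.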

[8] = molecular target: T3, Beta-adrenergic receptor kinase 1 (Homo sapiens, UniProt P25098); experiment: Inhibition of G-protein coupled receptor kinase 2 (GRK2) in vitro phosphorylation
T3 sequence (P25098 whole entry): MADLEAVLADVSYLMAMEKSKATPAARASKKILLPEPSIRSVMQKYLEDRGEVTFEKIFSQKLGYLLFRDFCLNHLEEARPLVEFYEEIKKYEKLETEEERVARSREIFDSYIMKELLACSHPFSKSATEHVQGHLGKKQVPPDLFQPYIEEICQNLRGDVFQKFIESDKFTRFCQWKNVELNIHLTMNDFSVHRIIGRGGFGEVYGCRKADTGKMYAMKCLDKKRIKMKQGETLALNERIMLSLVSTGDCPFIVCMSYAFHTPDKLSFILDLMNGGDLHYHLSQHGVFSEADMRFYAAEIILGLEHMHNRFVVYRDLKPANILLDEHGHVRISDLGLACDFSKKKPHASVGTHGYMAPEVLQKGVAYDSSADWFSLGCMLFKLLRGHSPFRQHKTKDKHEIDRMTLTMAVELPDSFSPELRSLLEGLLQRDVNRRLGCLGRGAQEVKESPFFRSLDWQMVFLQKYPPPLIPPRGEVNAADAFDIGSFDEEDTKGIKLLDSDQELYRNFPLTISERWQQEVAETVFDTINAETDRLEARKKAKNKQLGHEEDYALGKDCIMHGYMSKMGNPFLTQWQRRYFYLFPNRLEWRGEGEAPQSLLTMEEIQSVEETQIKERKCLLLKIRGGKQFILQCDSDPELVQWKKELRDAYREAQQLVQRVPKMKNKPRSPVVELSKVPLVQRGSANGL
In short: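 GRK2 was assayed in vitro using lysates of GRK2-overexpressing 293 cells as the kinase source. Rhodopsin purified from bovine rod outer segments served as substrate.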

[9] = Inhibition of Protein kinase C isoforms epsilon and iota in vitro phosphorylation
In short: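 RGS-His6-tagged PKC isoforms were expressed transiently in COS-7 cells and purified from lysate on Ni-NTA, with imidazole elution. Reactions ran 10 min at 30 °C, and phosphocellulose-bound radioactivity was counted.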

[10] = molecular target: Platelet-derived growth factor receptor alpha (Homo sapiens, UniProt P16234); experiment: Inhibition of Platelet-derived growth factor receptor alpha autophosphorylation in PAE cells; assay type: cell-based, Sus scrofa; in short: as §1
Chain of Platelet-derived growth factor receptor alpha (P16234 whole entry): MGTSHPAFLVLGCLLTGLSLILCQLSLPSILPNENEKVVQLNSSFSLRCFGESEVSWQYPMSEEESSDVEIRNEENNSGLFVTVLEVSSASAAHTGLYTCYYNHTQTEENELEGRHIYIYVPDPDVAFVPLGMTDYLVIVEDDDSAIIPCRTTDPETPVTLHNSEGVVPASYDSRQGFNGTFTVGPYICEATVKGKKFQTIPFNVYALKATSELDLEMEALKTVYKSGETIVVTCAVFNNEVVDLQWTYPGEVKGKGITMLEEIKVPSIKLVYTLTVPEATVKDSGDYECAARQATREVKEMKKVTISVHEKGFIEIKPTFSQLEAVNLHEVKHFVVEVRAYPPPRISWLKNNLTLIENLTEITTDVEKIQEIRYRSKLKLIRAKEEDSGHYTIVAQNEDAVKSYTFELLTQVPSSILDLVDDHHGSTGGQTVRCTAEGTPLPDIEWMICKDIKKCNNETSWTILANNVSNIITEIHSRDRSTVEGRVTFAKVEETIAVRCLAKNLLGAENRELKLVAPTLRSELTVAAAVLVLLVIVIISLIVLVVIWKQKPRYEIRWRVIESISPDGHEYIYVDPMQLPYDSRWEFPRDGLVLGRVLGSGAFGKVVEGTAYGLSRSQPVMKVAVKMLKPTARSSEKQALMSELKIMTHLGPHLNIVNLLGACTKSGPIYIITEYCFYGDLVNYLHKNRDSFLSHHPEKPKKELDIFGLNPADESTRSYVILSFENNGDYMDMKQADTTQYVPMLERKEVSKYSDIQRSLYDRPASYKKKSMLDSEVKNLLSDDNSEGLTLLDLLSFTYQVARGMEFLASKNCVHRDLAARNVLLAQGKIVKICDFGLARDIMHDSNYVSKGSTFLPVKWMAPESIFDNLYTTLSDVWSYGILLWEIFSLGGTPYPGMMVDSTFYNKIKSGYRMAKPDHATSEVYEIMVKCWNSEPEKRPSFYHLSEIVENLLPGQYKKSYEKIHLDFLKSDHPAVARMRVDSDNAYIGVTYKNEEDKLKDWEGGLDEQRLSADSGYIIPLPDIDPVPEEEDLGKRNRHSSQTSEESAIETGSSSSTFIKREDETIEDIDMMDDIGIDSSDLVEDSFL

[11] = molecular target: Epidermal growth factor receptor (Homo sapiens, UniProt P00533); experiment: Inhibition of Epidermal growth factor receptor autophosphorylation in A431 cells; assay type: cell-based, A-431
Chain of Epidermal growth factor receptor (P00533 whole entry): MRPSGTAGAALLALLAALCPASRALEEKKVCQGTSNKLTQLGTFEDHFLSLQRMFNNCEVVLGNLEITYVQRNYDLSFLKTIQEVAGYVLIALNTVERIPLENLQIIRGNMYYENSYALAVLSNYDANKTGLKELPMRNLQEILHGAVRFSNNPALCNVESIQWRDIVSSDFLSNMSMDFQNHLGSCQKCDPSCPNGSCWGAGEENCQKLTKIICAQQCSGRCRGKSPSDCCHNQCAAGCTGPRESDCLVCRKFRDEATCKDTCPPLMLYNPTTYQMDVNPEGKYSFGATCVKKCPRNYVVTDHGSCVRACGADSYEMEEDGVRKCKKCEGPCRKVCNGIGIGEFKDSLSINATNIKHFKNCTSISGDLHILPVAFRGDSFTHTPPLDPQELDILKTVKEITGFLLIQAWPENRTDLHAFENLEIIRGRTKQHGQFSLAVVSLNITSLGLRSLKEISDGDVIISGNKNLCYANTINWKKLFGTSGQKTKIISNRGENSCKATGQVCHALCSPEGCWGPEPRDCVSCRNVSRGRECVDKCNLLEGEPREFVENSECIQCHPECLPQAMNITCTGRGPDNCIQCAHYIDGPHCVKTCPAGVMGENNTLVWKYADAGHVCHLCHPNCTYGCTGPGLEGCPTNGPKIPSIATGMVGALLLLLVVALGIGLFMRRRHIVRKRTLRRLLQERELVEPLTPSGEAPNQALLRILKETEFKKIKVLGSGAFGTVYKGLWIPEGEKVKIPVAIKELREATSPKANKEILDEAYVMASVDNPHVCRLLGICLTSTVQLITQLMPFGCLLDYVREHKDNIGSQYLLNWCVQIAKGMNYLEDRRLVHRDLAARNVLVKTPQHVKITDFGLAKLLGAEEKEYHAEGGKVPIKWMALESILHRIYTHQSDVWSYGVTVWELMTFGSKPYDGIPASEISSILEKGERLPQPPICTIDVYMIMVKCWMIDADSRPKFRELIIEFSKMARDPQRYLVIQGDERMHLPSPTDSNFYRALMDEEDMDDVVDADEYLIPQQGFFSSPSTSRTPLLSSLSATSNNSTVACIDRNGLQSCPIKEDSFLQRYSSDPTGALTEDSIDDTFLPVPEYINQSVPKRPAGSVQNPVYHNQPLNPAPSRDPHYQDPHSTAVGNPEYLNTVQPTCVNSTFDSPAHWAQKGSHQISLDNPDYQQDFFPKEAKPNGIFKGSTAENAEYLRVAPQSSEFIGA
In short: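 A431 cells, starved overnight in serum-free medium, were exposed to compound for 2 h and then stimulated with 100 ng/mL EGF for 10 min. Cells were extracted in lysis buffer (Hepes pH 7.5, 1% Triton), and EGFR tyrosine autophosphorylation was read by immunoblotting.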

Compound	IC50 [1] [µM]	other results
CCCC(=O)Oc1ccc2[nH]c(C(=O)c3cc4ccccc4[nH]3)cc2c1	1.1	–
CCOc1ccc2[nH]c(C(=O)c3cc4ccccc4[nH]3)cc2c1	2.3	–
COc1ccc2[nH]c(C(=O)c3cc4ccccc4s3)cc2c1	1	–
O=C(c1cc2ccccc2[nH]1)c1cc2cc(OCCN3CCOCC3)ccc2[nH]1	2.5	–
CN(C)CCOc1ccc2[nH]c(C(=O)c3cc4ccccc4[nH]3)cc2c1	0.8	–
COc1cccc2cc(C(=O)c3cc4ccccc4[nH]3)[nH]c12	> 30	–
O=C(c1cc2ccccc2[nH]1)c1cc2cc(OCC3CCCCC3)ccc2[nH]1	> 30	–
Cc1ccc2[nH]c(C(=O)c3cc4ccccc4[nH]3)cc2c1	7.5	–
O=C(c1cc2ccccc2[nH]1)c1cc2cc(OCc3ccccc3)ccc2[nH]1	10	–
O=C(c1cc2ccccc2[nH]1)c1cc2cc(OC(=O)C3CC3)ccc2[nH]1	9.1	–
O=C(Cc1cccs1)Oc1ccc2[nH]c(C(=O)c3cc4ccccc4[nH]3)cc2c1	0.8	–
COc1ccc2[nH]c(C(=O)c3cc4ccccc4[nH]3)cc2c1	0.3	–
COc1ccc2[nH]c(C(=O)c3cc4cc(OC)ccc4[nH]3)cc2c1	10	–
O=C(c1cc2ccccc2[nH]1)c1cc2cc(OCCCCCI)ccc2[nH]1	> 20	–
COc1cc(C(=O)Oc2ccc3[nH]c(C(=O)c4cc5ccccc5[nH]4)cc3c2)cc(OC)c1OC	4.1	–
COc1cccc(CC(=O)Oc2ccc3[nH]c(C(=O)c4cc5ccccc5[nH]4)cc3c2)c1	1	–
CN(C)CC(=O)Oc1ccc2[nH]c(C(=O)c3cc4ccccc4[nH]3)cc2c1	0.1	IC50 [2]: 0.1 µM; IC50 [3]: 0.1 µM; IC50 [4]: > 10 µM; IC50 [5]: > 30 µM; IC50 [6]: 30 µM; IC50 [7]: 1.3 µM; IC50 [8]: > 100 µM; IC50 [9]: 15.1 µM; IC50 [10]: 0.1 µM; IC50 [11]: > 30 µM
O=C(c1cc2ccccc2[nH]1)c1cc2cc(OC(=O)C3CCC3)ccc2[nH]1	9.1	–
CC(=O)OC(C(=O)Oc1ccc2[nH]c(C(=O)c3cc4ccccc4[nH]3)cc2c1)c1ccccc1 (stereo not given)	0.9	–
O=C(c1cc2ccccc2s1)c1cc2ccccc2s1	> 30	–
CC(=O)Oc1ccc2[nH]c(C(=O)c3cc4ccccc4[nH]3)cc2c1	0.3	IC50 [2]: 4.9 µM; IC50 [3]: 0.3 µM; IC50 [4]: 0.2 µM; IC50 [5]: > 30 µM; IC50 [6]: > 100 µM; IC50 [7]: 0.07 µM; IC50 [8]: > 100 µM; IC50 [9]: 17 µM; IC50 [10]: 0.1 µM; IC50 [11]: > 30 µM
O=C(c1cc2ccccc2[nH]1)c1cc2cc(OCCN3CCCCC3)ccc2[nH]1	0.8	–
COCC(=O)Oc1ccc2[nH]c(C(=O)c3cc4ccccc4[nH]3)cc2c1	0.2	IC50 [2]: 0.1 µM; IC50 [3]: 0.02 µM; IC50 [4]: > 10 µM; IC50 [5]: > 30 µM; IC50 [6]: > 100 µM; IC50 [7]: 4.2 µM; IC50 [8]: > 100 µM; IC50 [9]: 20.4 µM; IC50 [10]: 0.3 µM; IC50 [11]: > 30 µM
COc1ccc2cc(C(=O)c3cc4ccccc4[nH]3)[nH]c2c1	0.3	–
CN(C)CCCOc1ccc2[nH]c(C(=O)c3cc4ccccc4[nH]3)cc2c1	3.2	–
CCC(=O)Oc1ccc2[nH]c(C(=O)c3cc4ccccc4[nH]3)cc2c1	0.9	–
O=C(c1cc2ccccc2[nH]1)c1cc2cc(O)ccc2[nH]1	0.2	IC50 [2]: 0.2 µM; IC50 [3]: 0.09 µM; IC50 [4]: > 10 µM; IC50 [5]: > 30 µM; IC50 [6]: > 30 µM; IC50 [7]: 0.6 µM; IC50 [9]: > 100 µM; IC50 [10]: 1 µM; IC50 [11]: > 30 µM
O=C(c1cc2ccccc2[nH]1)c1cc2cc(OCCCCI)ccc2[nH]1	5	–
COc1ccc2[nH]c(C(=O)c3cc4ccccc4o3)cc2c1	4	–

Continued, in another order:

IC50 [1] [µM]	Compound	other results
0.6	O=C(c1cc2ccccc2[nH]1)c1cc2cc(OC(=O)c3ccco3)ccc2[nH]1	–
> 30	CC(Oc1ccc2[nH]c(C(=O)c3cc4ccccc4[nH]3)cc2c1)c1ccccc1 (stereo not given)	–
1.7	O=C(Oc1ccc2[nH]c(C(=O)c3cc4ccccc4[nH]3)cc2c1)c1ccc(-c2ccccc2)cc1	–
1.3	CCOc1ccc(C(=O)Oc2ccc3[nH]c(C(=O)c4cc5ccccc5[nH]4)cc3c2)cc1	–
0.4	O=C(Oc1ccc2[nH]c(C(=O)c3cc4ccccc4[nH]3)cc2c1)c1ccc2ccccc2n1	–
0.9	O=C(Oc1ccc2[nH]c(C(=O)c3cc4ccccc4[nH]3)cc2c1)c1ccc([N+](=O)[O-])cc1	–
> 30	O=C(c1cc2ccccc2[nH]1)c1cc2cc(OC(=O)c3ccccc3C(=O)c3ccccc3)ccc2[nH]1	–
3.2	COc1ccc(C(=O)Oc2ccc3[nH]c(C(=O)c4cc5ccccc5[nH]4)cc3c2)cc1	–
3.4	O=C(/C=C/c1ccccc1)Oc1ccc2[nH]c(C(=O)c3cc4ccccc4[nH]3)cc2c1	–
> 30	O=C(c1cc2ccccc2[nH]1)c1cc2cc(OC(=O)C(c3ccccc3)c3ccccc3)ccc2[nH]1	–
> 30	O=C(Oc1ccc2[nH]c(C(=O)c3cc4ccccc4[nH]3)cc2c1)c1cccc(Oc2ccccc2)c1	–
0.8	O=C(Oc1ccc2[nH]c(C(=O)c3cc4ccccc4[nH]3)cc2c1)c1ccccc1	–
1.2	O=C(CCc1ccccc1)Oc1ccc2[nH]c(C(=O)c3cc4ccccc4[nH]3)cc2c1	–
4.6	O=C(c1cc2ccccc2[nH]1)c1cc2cc(OC(=O)c3ccccc3Cl)ccc2[nH]1	–
> 30	O=C(c1cc2ccccc2[nH]1)c1cc2cc(OC(=O)c3ccccc3Oc3ccccc3)ccc2[nH]1	–
1	O=C(Oc1ccc2[nH]c(C(=O)c3cc4ccccc4[nH]3)cc2c1)c1cccnc1	–
2.2	CC(=O)Oc1ccccc1C(=O)Oc1ccc2[nH]c(C(=O)c3cc4ccccc4[nH]3)cc2c1	–
